# AHR act: human AHR activation; AHR-responsive luciferase reporter cells, luminescence; activation, % at 5 µM; P35869; actives 2.5% (n = 320,000); AID 2796; in the data active means activation above about 47%
# PolyA inh: yeast polyadenylation inhibition; S. cerevisiae SKY197-pL101 polyadenylation reporter, beta-gal luminescence; efflux-impaired pdr1/pdr3 knockout yeast; score 100 = 6 SD above DMSO; activity score, % at 12 µM; actives 0.02% (n = 300,000); AID 1875;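 active means lowest replicate activity score at least 50, where 100 means six control SD above control mean; inconclusive means lowest score under 50 but half or more replicates reach 50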;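 further: yeast exposed to compound for 9 h at 30 °C; higher score means more reporter readthrough which indicates perturbed polyadenylation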
# procasp3 activ: activators of human procaspase-3; P42574; recombinant procaspase-3 D3A, Ac-DEVD-pNA absorbance 405 nm; activation, % at 8.5 µM; actives 0.11% (n = 330,000);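 active means activation above the mean of all tested compounds plus 3 SD, cut at about 21% in these data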
#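 Assay system – Procaspase-3 D3A mutant, all three cleavage aspartates alanine · Controls – DMSO-only low control, 5 µM PC-3 D3A high control · Schedule – 1 h compound preincubation, 2 h substrate hydrolysis at 25 °C · Signal – 405 nm absorbance of p-nitroaniline, reads at 0 and 120 min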
# procasp7 counter: counter-screen for procaspase-3 activators: activators of human procaspase-7; P55210; recombinant procaspase-7, Ac-DEVD-pNA absorbance 405 nm; D23A/D198A/D206A triple mutant, cannot self-cleave; scale: DMSO 0, 5 µM enzyme 100; activation, % at 8.5 µM; actives 0.093% (n = 330,000); AID 463210;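 active means percent activation above the screen-wide mean plus 3 SD, cut at about 25% in these data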
# Target sequence (P55210 whole entry D23A/D198A/D206A): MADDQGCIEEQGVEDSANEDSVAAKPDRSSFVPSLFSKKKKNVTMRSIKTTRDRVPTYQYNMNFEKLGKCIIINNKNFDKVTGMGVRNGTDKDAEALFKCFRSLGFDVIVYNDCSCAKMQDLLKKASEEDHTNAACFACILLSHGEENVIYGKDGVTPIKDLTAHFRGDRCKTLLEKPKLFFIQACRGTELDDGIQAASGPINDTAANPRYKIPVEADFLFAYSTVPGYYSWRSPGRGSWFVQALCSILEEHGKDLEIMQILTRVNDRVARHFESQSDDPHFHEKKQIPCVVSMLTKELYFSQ
#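 Test system: Procaspase-7 triple mutant (PC-7 D3A). Also added: Ac-DEVD-pNA substrate, 400 µM as added. Schedule: 1 h enzyme–compound preincubation and 2 h substrate reaction, both 25 °C. Signal: p-Nitroaniline absorbance at 405 nm, read at 0 and 120 min. Control set: low DMSO alone, high DMSO plus 5 µM PC-7.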
# A number is an active result; – = inactive; ? = inconclusive; · = no result given. Only some compounds are listed: those with a hit (about 2.6% of all), similar ones and a draw of the others.
SMILES,AHR act,PolyA inh,procasp3 activ,procasp7 counter
COc1cc(CN2CCc3c([nH]c4ccccc34)C2)cc(OC)c1,–,–,–,–
CC(=O)Nc1ccc(NC(=O)CNC(=O)COc2ccccc2)cc1,–,–,–,–
COc1cc(C(=O)NC(=S)Nc2nccs2)cc(OC)c1OC,78.8,–,–,–
Cc1cccc(NC(=O)C2CCCN(C(=O)Nc3ccc(F)cc3)C2)c1 (stereo not drawn),–,–,–,–
Oc1ccc2ccccc2c1N=Nc1ccccn1,74,–,–,–
O=C(Nc1ccc(C(F)(F)F)cc1)c1csc(-c2ccncc2)n1,66.5,–,–,–
Cc1sc2nc(SCC(=O)N3CCCC3)[nH]c(=O)c2c1C,59.0,–,–,–
CC(=O)Nc1sc(N/N=C\c2ccccc2)nc1-c1cccs1,–,–,–,–
Cn1cc(Cl)c(/C(N)=N/OC(=O)c2ccccc2C(F)(F)F)n1,–,–,–,–
CCOC(=O)N1CCN(C(=O)CSc2nc3c([nH]c4ccccc43)c(=O)n2CCOC)CC1,–,–,–,–
CCn1c2ccccc2c2cc(NC(=O)CNCc3ccccc3OC)ccc21,–,–,–,–
CCSc1ccccc1C(=O)N1CCC2(CC1)CC(=O)c1ccccc1O2,–,–,–,–
Cc1cc(=O)n2nc(N3CCCC(C(=O)NCc4ccccc4Cl)C3)sc2n1 (stereo not drawn),–,–,–,–
Cc1ccc(-c2csc(NC(=O)C3=COCCO3)n2)cc1,–,–,–,–
CCc1ccccc1C1C(=O)c2ccccc2C1=O,–,–,–,–
COc1ccc(Nc2nccc(-c3ccc([N+](=O)[O-])cc3)n2)cc1,61,–,–,–
COc1cc(/C=C/C(=O)Nc2cccc(S(=O)(=O)NC3=NCCCCC3)c2)ccc1OCC#N,–,–,–,–
O=c1oc2ccccc2c(Nc2cccc3cccnc23)c1[N+](=O)[O-],57,–,–,–
CCOc1ccc(CCNC(=O)COC(=O)c2oc3ccccc3c2COC)cc1OCC,–,·,–,–
O=C(COc1ccc2c(c1)OCO2)Nc1nncs1,69,–,–,–
Cn1c(SCC(=O)Nc2ccccc2)nc2c([nH]c3ccccc32)c1=O,53,–,–,–
Nc1ncnc2c1ncn2[C@@H]1O[C@H](CNCc2ccc(-n3cccn3)cc2)[C@@H](O)[C@H]1O,–,·,–,–
Cn1cncc1C#Cc1c(-c2ccc(S(C)(=O)=O)cc2)sc2ccccc12,–,·,–,–
O=C(Nc1ccccc1)c1csc(-c2ccccc2)n1,68.4,–,–,–
COc1ccc(OC)c(NC(=O)c2ccccc2NC(=O)c2ccco2)c1,–,?,–,–
SMILES,AHR act,PolyA inh,procasp3 activ,procasp7 counter
O=C1c2ccccc2C(=O)C1c1ccnc2ccccc12,62,–,–,–
Cc1nc2ccc(Br)cc2c2c1CC(CO)O2 (stereo not drawn),–,–,–,–
COc1ccc(-c2sc3ccc(OC)cc3c2-c2ccc(OC)c(F)c2)cc1,–,·,–,–
O=C(Nc1cccc(-c2cn3cccnc3n2)c1)c1ccc(Br)o1,72,–,–,–
C=CCc1c(C)nc2cc(-c3ccc(C)cc3)[nH]n2c1=O,50.3,–,–,–
O=C(O)c1ccc(Cl)cc1Nc1nc2cc(Cl)ccc2o1,58.6,–,–,–
Cc1cc(C)c(C#N)c(OCC(=O)c2ccccc2)n1,52,–,–,–
COc1cccc(NC(=O)COc2coc(CN3CCc4ccccc4C3)cc2=O)c1,–,–,–,–
COc1ccc(NC(=O)CSc2nnc(-c3ccccc3)n2N)cc1,–,–,–,–
c1cnc2nc(-c3ccc4c(c3)OCO4)cn2c1,64,–,–,–
Cn1cncc1C#Cc1c(C=O)[nH]c2ccccc12,68.2,·,–,–
COc1ccc(NC(=S)Nc2ccccc2SC)c(OC)c1,–,–,–,–
CC(=O)c1cccc(NC(=O)c2cc(=O)[nH]c3ccc(S(=O)(=O)N4CCOCC4)cc23)c1,–,·,–,–
O=C(NC1CCCCC1)C1CC(=O)N(c2ccccc2)C1 (stereo not drawn),–,–,–,–

# Screening results as filed in PubChem.
